Laboratory results published in ChEMBL document CHEMBL5058577, “EUbOPEN Chemogenomics Library 2 (Multiplex)” (2022).

Tested on: HEK-293T
Test: Multiplex assay against HEK293T
Format: toxicity, cell-based
Details: human
How it was run: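 On a CQ1 microscope at 37°C and 5% CO2, live cells were imaged after compound addition. They had been stained at seeding with Hoechst33342, BioTracker Green Microtubule Cytoskeleton Dye, MitoTracker Red and Annexin V Alexa Fluor 680. CellPathfinder machine-learning gating assigned cells to Hoechst high-intensity objects or normal cells, normal cells to healthy, pyknosed or fragmented nuclei, and pyknosed cells to mitotic or apoptotic. Tubulin, mitochondrial-mass and membrane-permeability phenotypes are per cents of healthy-nucleus cells.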

[1] = 12 h, 1 µM, compound concentration 1 uM, replicate 1
[2] = 12 h, 1 µM, compound concentration 1 uM, replicate 2
[3] = 12 h, 10 µM, compound concentration 10 uM, replicate 1
[4] = 12 h, 10 µM, compound concentration 10 uM, replicate 2
[5] = 24 h, 1 µM, compound concentration 1 uM, replicate 1
[6] = 24 h, 1 µM, compound concentration 1 uM, replicate 2
[7] = 24 h, 10 µM, compound concentration 10 uM, replicate 1
[8] = 24 h, 10 µM, compound concentration 10 uM, replicate 2
[9] = 48 h, 1 µM, compound concentration 1 uM, replicate 1
[10] = 48 h, 1 µM, compound concentration 1 uM, replicate 2
[11] = 48 h, 10 µM, compound concentration 10 uM, replicate 1
[12] = 48 h, 10 µM, compound concentration 10 uM, replicate 2

Q: With `Cc1ccc(F)cc1C(=O)Nc1ccc(C(=O)N2Cc3cccn3Cc3ccccc32)c(Cl)c1` [LIXIVAPTAN] as the molecule, how does the “Population Apoptotic (%)” value [1] read?
A: 36%

Q: And the “Population Fragmented Nuclei (%)” value [1]?
A: 5%

Q: What about the “Population Healthy Nuclei (%)” value [1] of the same molecule?
A: 83%

Q: And the “Population Hoechst High Intensity Objects (%)” value [1]?
A: 7%

Q: And the “Population Membrane Permeable-Phenotype (%)” value [1]?
A: 0%

Q: What about the “Population Mitochondria Different-Phenotype (%)” value [1] of the same molecule?
A: 45%

Q: What about the “Population Mitotic Cells (%)” value [1] of the same molecule?
A: 63%

Q: What about the “Population Normal (%)” value [1] of the same molecule?
A: 92%

Q: And the “Population Pyknosed Nuclei (%)” value [1]?
A: 10%

Q: And the “Population Tubulin-Different-Phenotype (%)” value [1]?
A: 38%

Q: What about the “Total Cell Count” value [1] of the same molecule?
A: 486

Q: What about the “Population Apoptotic (%)” value [2] of the same molecule?
A: 40%

Q: What about the “Population Fragmented Nuclei (%)” value [2] of the same molecule?
A: 6%

Q: What about the “Population Healthy Nuclei (%)” value [2] of the same molecule?
A: 74%

Q: What about the “Population Hoechst High Intensity Objects (%)” value [2] of the same molecule?
A: 5%

Q: What about the “Population Mitochondria Different-Phenotype (%)” value [2] of the same molecule?
A: 57%

Q: What about the “Population Mitotic Cells (%)” value [2] of the same molecule?
A: 60%

Q: And the “Population Normal (%)” value [2]?
A: 94%

Q: And the “Population Pyknosed Nuclei (%)” value [2]?
A: 19%

Q: And the “Population Tubulin-Different-Phenotype (%)” value [2]?
A: 32%

Q: And the “Total Cell Count” value [2]?
A: 335

Q: What about the “Population Apoptotic (%)” value [3] of the same molecule?
A: 46%

Q: What about the “Population Fragmented Nuclei (%)” value [3] of the same molecule?
A: 6%

Q: What about the “Population Healthy Nuclei (%)” value [3] of the same molecule?
A: 70%

Q: What about the “Population Hoechst High Intensity Objects (%)” value [3] of the same molecule?
A: 10%

Q: And the “Population Membrane Permeable-Phenotype (%)” value [3]?
A: 0%

Q: And the “Population Mitochondria Different-Phenotype (%)” value [3]?
A: 75%

Q: What about the “Population Mitotic Cells (%)” value [3] of the same molecule?
A: 53%

Q: And the “Population Normal (%)” value [3]?
A: 89%

Q: And the “Population Pyknosed Nuclei (%)” value [3]?
A: 22%

Q: And the “Population Tubulin-Different-Phenotype (%)” value [3]?
A: 78%

Q: What about the “Total Cell Count” value [3] of the same molecule?
A: 339

Q: What about the “Population Apoptotic (%)” value [4] of the same molecule?
A: 50%

Q: What about the “Population Healthy Nuclei (%)” value [4] of the same molecule?
A: 67%

Q: And the “Population Hoechst High Intensity Objects (%)” value [4]?
A: 6%

Q: What about the “Population Membrane Permeable-Phenotype (%)” value [4] of the same molecule?
A: 1%

Q: What about the “Population Mitochondria Different-Phenotype (%)” value [4] of the same molecule?
A: 81%

Q: And the “Population Mitotic Cells (%)” value [4]?
A: 50%

Q: And the “Population Normal (%)” value [4]?
A: 93%

Q: What about the “Population Pyknosed Nuclei (%)” value [4] of the same molecule?
A: 25%

Q: What about the “Population Tubulin-Different-Phenotype (%)” value [4] of the same molecule?
A: 67%

Q: What about the “Total Cell Count” value [4] of the same molecule?
A: 357

Q: And the “Population Apoptotic (%)” value [5]?
A: 30%

Q: What about the “Population Fragmented Nuclei (%)” value [5] of the same molecule?
A: 9%

Q: And the “Population Healthy Nuclei (%)” value [5]?
A: 77%

Q: What about the “Population Hoechst High Intensity Objects (%)” value [5] of the same molecule?
A: 5%

Q: And the “Population Membrane Permeable-Phenotype (%)” value [5]?
A: 0%

Q: And the “Population Mitochondria Different-Phenotype (%)” value [5]?
A: 30%

Q: And the “Population Mitotic Cells (%)” value [5]?
A: 69%

Q: What about the “Population Normal (%)” value [5] of the same molecule?
A: 94%

Q: And the “Population Pyknosed Nuclei (%)” value [5]?
A: 13%

Q: What about the “Population Tubulin-Different-Phenotype (%)” value [5] of the same molecule?
A: 24%

Q: What about the “Total Cell Count” value [5] of the same molecule?
A: 595

Q: What about the “Population Apoptotic (%)” value [6] of the same molecule?
A: 36%

Q: What about the “Population Fragmented Nuclei (%)” value [6] of the same molecule?
A: 10%

Q: What about the “Population Healthy Nuclei (%)” value [6] of the same molecule?
A: 76%

Q: What about the “Population Hoechst High Intensity Objects (%)” value [6] of the same molecule?
A: 7%

Q: What about the “Population Mitochondria Different-Phenotype (%)” value [6] of the same molecule?
A: 42%

Q: And the “Population Mitotic Cells (%)” value [6]?
A: 63%

Q: What about the “Population Normal (%)” value [6] of the same molecule?
A: 92%

Q: What about the “Population Tubulin-Different-Phenotype (%)” value [6] of the same molecule?
A: 22%

Q: And the “Total Cell Count” value [6]?
A: 423

Q: What about the “Population Apoptotic (%)” value [7] of the same molecule?
A: 37%

Q: What about the “Population Fragmented Nuclei (%)” value [7] of the same molecule?
A: 5%

Q: And the “Population Healthy Nuclei (%)” value [7]?
A: 69%

Q: What about the “Population Hoechst High Intensity Objects (%)” value [7] of the same molecule?
A: 7%

Q: And the “Population Membrane Permeable-Phenotype (%)” value [7]?
A: 0%

Q: What about the “Population Mitochondria Different-Phenotype (%)” value [7] of the same molecule?
A: 74%

Q: And the “Population Mitotic Cells (%)” value [7]?
A: 62%

Q: What about the “Population Normal (%)” value [7] of the same molecule?
A: 92%

Q: What about the “Population Pyknosed Nuclei (%)” value [7] of the same molecule?
A: 24%

Q: What about the “Population Tubulin-Different-Phenotype (%)” value [7] of the same molecule?
A: 71%

Q: What about the “Total Cell Count” value [7] of the same molecule?
A: 392

Q: And the “Population Apoptotic (%)” value [8]?
A: 58%

Q: And the “Population Fragmented Nuclei (%)” value [8]?
A: 8%

Q: What about the “Population Healthy Nuclei (%)” value [8] of the same molecule?
A: 72%

Q: And the “Population Hoechst High Intensity Objects (%)” value [8]?
A: 6%

Q: And the “Population Mitochondria Different-Phenotype (%)” value [8]?
A: 78%

Q: What about the “Population Mitotic Cells (%)” value [8] of the same molecule?
A: 41%

Q: What about the “Population Normal (%)” value [8] of the same molecule?
A: 93%

Q: And the “Population Pyknosed Nuclei (%)” value [8]?
A: 19%

Q: And the “Population Tubulin-Different-Phenotype (%)” value [8]?
A: 69%

Q: And the “Total Cell Count” value [8]?
A: 401

Q: And the “Population Apoptotic (%)” value [9]?
A: 22%

Q: And the “Population Fragmented Nuclei (%)” value [9]?
A: 12%

Q: What about the “Population Healthy Nuclei (%)” value [9] of the same molecule?
A: 80%

Q: And the “Population Hoechst High Intensity Objects (%)” value [9]?
A: 2%

Q: What about the “Population Membrane Permeable-Phenotype (%)” value [9] of the same molecule?
A: 0%

Q: And the “Population Mitochondria Different-Phenotype (%)” value [9]?
A: 19%

Q: And the “Population Mitotic Cells (%)” value [9]?
A: 77%

Q: And the “Population Normal (%)” value [9]?
A: 97%

Q: What about the “Population Pyknosed Nuclei (%)” value [9] of the same molecule?
A: 6%

Q: And the “Population Tubulin-Different-Phenotype (%)” value [9]?
A: 17%

Q: And the “Total Cell Count” value [9]?
A: 995

Q: What about the “Population Apoptotic (%)” value [10] of the same molecule?
A: 17%

Q: What about the “Population Hoechst High Intensity Objects (%)” value [10] of the same molecule?
A: 4%

Q: And the “Population Mitochondria Different-Phenotype (%)” value [10]?
A: 24%

Q: What about the “Population Mitotic Cells (%)” value [10] of the same molecule?
A: 82%

Q: What about the “Population Normal (%)” value [10] of the same molecule?
A: 95%

Q: What about the “Population Pyknosed Nuclei (%)” value [10] of the same molecule?
A: 7%

Q: And the “Population Tubulin-Different-Phenotype (%)” value [10]?
A: 21%

Q: What about the “Total Cell Count” value [10] of the same molecule?
A: 643

Q: What about the “Population Apoptotic (%)” value [11] of the same molecule?
A: 43%

Q: And the “Population Fragmented Nuclei (%)” value [11]?
A: 9%

Q: What about the “Population Healthy Nuclei (%)” value [11] of the same molecule?
A: 74%

Q: What about the “Population Hoechst High Intensity Objects (%)” value [11] of the same molecule?
A: 7%

Q: What about the “Population Membrane Permeable-Phenotype (%)” value [11] of the same molecule?
A: 0%

Q: What about the “Population Mitochondria Different-Phenotype (%)” value [11] of the same molecule?
A: 72%

Q: And the “Population Mitotic Cells (%)” value [11]?
A: 56%

Q: And the “Population Normal (%)” value [11]?
A: 92%

Q: What about the “Population Pyknosed Nuclei (%)” value [11] of the same molecule?
A: 16%

Q: What about the “Population Tubulin-Different-Phenotype (%)” value [11] of the same molecule?
A: 69%

Q: And the “Total Cell Count” value [11]?
A: 489

Q: And the “Population Apoptotic (%)” value [12]?
A: 46%

Q: What about the “Population Fragmented Nuclei (%)” value [12] of the same molecule?
A: 11%

Q: And the “Population Hoechst High Intensity Objects (%)” value [12]?
A: 8%

Q: What about the “Population Mitochondria Different-Phenotype (%)” value [12] of the same molecule?
A: 71%

Q: And the “Population Mitotic Cells (%)” value [12]?
A: 53%

Q: And the “Population Normal (%)” value [12]?
A: 91%

Q: And the “Population Pyknosed Nuclei (%)” value [12]?
A: 14%

Q: What about the “Population Tubulin-Different-Phenotype (%)” value [12] of the same molecule?
A: 59%

Q: And the “Total Cell Count” value [12]?
A: 437
